We go through one compound from ChEMBL document CHEMBL3739255, “Novel Series of Dihydropyridinone P2X7 Receptor Antagonists” (J Med Chem, 2015).

Data set [1] can be described thus: Cmax in rat at 2 mg/kg, po administered as single dose. The class given is ADME, organism-based. Set-up: dose 2 mg/kg, route oral. Conditions: in vivo. The procedure, abridged:
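Single-dose rat PK: iv at 0.5 mg/kg and po at 2 mg/kg. n ≥ 2 animals per time point. Oral AUC normalized to dose; clearance, Vdss and half-life taken from the iv arm.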

Data set [2] has as its target Tumor necrosis factor receptor superfamily member 1A (Homo sapiens) (UniProt P19438). Nature of the data set: Inhibition of human TNFalpha receptor at 10 uM by radioligand binding assay. In a few lines:
(§1)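 Outsourced broad receptor-screening panel of 78 targets, each tested at a single 10 uM concentration; read-out is percent inhibition. Detailed conditions are given only in the Supporting Information.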

The target in another data set is P2X purinoceptor 1 (Homo sapiens, UniProt P51575). The data set is described as follows: Inhibition of P2X1R (unknown origin). The procedure, abridged:
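Selectivity at other P2X receptor subtypes, read as IC50 in a FLIPR Ca2+ flux assay.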

The subject of a further data set is Cynomolgus monkey. The data set is described as follows: Ex-vivo inhibition of LPS-induced IL-1beta production in cynomolgus monkey whole blood. It is filed as functional, organism-based. The following applies: Macaca fascicularis. The procedure, abridged: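 Cynomolgus monkey given 10 mg/kg (route not stated); blood drawn at several timepoints. At each timepoint, 50% whole blood stimulated ex vivo with 25 ng/ml LPS for 2 hr, then 3 mM ATP for 3 hr. Supernatant IL-1β measured (n = 3) and related to total plasma concentration.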

Data set [3] is described as follows: Metabolic stability in human blood. The class given is ADME. The following applies: read-out: Stability (converted).
Data set [4] addresses Adrenergic receptor alpha-1 (Rattus norvegicus) (UniProt P15823+P23944+P43140). The data set is described as follows: Inhibition of rat alpha1-adrenoceptor at 10 uM. The procedure, abridged:
as §1

The next data set concerns Liver microsome. The data set is described as follows: Drug metabolism in human liver microsomes assessed as GSH adduct UV peak area at 20 uM preincubated for 5 mins followed by NADPH addition measured after 60 mins by LC/MS/MS analysis relative to total area of GSH adduct, other metabolites, parent compound. The class given is ADME. The following applies: 1 h, BLD = below limit of detection.

Data set [5] addresses Thromboxane A2 receptor (Homo sapiens) (UniProt P21731). The data set is described as follows: Inhibition of human TP prostanoid receptor at 10 uM by radioligand binding assay. The procedure, abridged:
as §1

A further data set has as its target P2X purinoceptor 7 (Rattus norvegicus, UniProt Q64663). The data set is described as follows: Antagonist activity at rat P2X7R expressed in BzATP-stimulated HEK293 cells incubated for 20 mins followed by BzATP stimulation measured every 1 sec for 60 secs followed by 3 sec intervals for 4 mins by FLIPR Ca2+ assay in presence of ionomycin. It is filed as cell-based.

For data set [6], the target named is Substance-P receptor (Homo sapiens) (UniProt P25103). Nature of the data set: Inhibition of human NK1 receptor at 10 uM by radioligand binding assay. The procedure, abridged: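 Commercial receptor scan across a 78-target panel, with percent inhibition measured at a test concentration of 10 uM.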
Sequence of Substance-P receptor (Homo sapiens) (P25103 whole entry): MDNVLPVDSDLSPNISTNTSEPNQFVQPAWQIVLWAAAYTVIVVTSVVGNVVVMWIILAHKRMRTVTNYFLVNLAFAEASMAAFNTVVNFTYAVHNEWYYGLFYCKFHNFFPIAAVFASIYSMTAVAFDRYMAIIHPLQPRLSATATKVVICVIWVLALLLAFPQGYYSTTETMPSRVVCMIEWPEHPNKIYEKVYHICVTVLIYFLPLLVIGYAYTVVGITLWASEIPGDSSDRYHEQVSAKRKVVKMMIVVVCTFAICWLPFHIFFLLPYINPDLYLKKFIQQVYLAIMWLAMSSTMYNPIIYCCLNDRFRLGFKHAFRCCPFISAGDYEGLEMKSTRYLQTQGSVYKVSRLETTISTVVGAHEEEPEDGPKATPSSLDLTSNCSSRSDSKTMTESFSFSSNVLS

Sequence of Thromboxane A2 receptor (Homo sapiens) (P21731 whole entry): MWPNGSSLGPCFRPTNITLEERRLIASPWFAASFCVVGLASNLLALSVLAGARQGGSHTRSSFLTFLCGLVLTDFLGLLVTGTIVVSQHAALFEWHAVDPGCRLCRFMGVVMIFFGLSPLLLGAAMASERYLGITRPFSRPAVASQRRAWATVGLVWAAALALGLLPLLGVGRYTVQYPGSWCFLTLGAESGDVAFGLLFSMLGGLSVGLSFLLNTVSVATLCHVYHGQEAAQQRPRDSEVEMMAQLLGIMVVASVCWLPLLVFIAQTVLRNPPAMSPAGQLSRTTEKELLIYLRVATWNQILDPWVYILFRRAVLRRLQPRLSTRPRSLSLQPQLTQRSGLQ
Sequence of P2X purinoceptor 1 (P51575 whole entry): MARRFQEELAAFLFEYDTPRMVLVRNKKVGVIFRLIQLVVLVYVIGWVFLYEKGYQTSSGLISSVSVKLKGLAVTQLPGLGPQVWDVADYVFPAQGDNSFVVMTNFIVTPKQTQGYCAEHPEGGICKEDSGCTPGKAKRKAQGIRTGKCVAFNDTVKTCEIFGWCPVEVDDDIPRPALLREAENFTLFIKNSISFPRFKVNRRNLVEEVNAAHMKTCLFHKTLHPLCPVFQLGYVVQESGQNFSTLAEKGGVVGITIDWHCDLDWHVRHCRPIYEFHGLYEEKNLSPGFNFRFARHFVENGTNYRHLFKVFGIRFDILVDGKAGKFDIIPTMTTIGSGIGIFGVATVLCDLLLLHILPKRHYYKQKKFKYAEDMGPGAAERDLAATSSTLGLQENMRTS
Sequence of Tumor necrosis factor receptor superfamily member 1A (Homo sapiens) (P19438 whole entry): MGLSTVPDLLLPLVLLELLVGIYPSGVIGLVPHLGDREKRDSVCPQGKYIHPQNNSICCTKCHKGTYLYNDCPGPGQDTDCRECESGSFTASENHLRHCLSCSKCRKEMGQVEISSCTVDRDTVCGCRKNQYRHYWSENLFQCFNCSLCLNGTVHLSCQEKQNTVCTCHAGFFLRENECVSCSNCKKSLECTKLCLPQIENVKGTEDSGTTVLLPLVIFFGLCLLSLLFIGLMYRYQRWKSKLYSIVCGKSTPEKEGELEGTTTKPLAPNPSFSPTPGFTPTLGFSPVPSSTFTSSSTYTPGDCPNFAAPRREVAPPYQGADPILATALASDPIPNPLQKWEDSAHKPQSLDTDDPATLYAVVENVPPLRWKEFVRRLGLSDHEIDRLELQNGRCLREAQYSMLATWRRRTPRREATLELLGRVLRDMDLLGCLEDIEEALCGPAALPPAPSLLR
Sequence of P2X purinoceptor 7 (Q64663 whole entry): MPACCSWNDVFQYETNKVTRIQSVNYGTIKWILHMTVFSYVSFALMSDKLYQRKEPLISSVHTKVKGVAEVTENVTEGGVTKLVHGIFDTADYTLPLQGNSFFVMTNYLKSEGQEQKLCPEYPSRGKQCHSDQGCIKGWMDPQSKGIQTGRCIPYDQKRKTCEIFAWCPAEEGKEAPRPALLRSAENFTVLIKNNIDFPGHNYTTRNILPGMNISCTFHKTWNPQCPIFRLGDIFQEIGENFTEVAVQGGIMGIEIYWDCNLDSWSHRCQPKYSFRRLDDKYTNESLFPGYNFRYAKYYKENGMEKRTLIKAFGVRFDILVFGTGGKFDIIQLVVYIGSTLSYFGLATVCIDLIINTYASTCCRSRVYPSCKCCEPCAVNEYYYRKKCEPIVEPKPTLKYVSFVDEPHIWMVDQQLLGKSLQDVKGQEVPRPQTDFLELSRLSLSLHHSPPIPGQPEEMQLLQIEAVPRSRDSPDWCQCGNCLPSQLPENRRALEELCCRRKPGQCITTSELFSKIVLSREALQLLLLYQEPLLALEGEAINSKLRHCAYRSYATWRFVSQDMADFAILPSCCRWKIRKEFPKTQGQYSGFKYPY

The term Cmax denotes the highest concentration seen after dosing. What is called inhibition is the percentage by which the read-out fell short of the control. The term IC50 denotes the concentration that gives 50% inhibition. As for `Cc1cc(Cl)c(OCCO)cc1NC(=O)C1=CNC(=O)C[C@H]1c1ccc(F)cc1`, the concentration in data set [1] peaked (Cmax) at 330 ng/mL. Also, the inhibition in [2], in [4], in [5] and in [6] was < 30% in each case. Moreover, the IC50 was > 10 µM at P2X purinoceptor 1, 0.3 µM with Cynomolgus monkey and > 10 µM on P2X purinoceptor 7. The half-life in data set [3] is 3 h. Besides, the Drug metabolism result with Liver microsome is on record as “BLD”.
